Data: ChEMBL document CHEMBL1146622, “Synthesis and biological evaluation of a novel phenyl substituted sydnone series as potential antitumor agents” (2003)

Tests used:
Type in all cases: functional, Homo sapiens
SF-268 = assay: In vitro antitumor activity determined against SF-268 cells expressed as percent of growth of the treated cells compared to untreated cells; design: concentration or dose not given beside the values
In short: (§1)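 NCI 3-cell-line prescreen (MCF7 breast, NCI-H460 lung, SF-268 CNS). Cells inoculated and incubated in microtiter plates, then exposed to test agent at a single concentration for 48 h. Alamar blue end-point read-out. Value is percent growth of treated cells relative to untreated cells.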

NCI-H460 = assay: In vitro antitumor activity determined against NCI-H460 cells expressed as percent of growth of the treated cells compared to untreated cells; design: concentration or dose not given beside the values; in short: as §1
MCF7S [1] = assay: In vitro antitumor activity determined against MCF-7 cells expressed as percent of growth of the treated cells compared to untreated cells; design: concentration or dose not given beside the values; in short: as §1
MCF7S [2] = assay: In vitro antitumor activity determined against MCF-7 cells (breast) expressed as percent of growth of the treated cells compared to untreated cells; in short: as §1

With `O=[N+]([O-])c1cc(-[n+]2cc([O-])on2)ccc1N1CCC1` the Cell growth (SF-268) was 95%, the Cell growth (NCI-H460) was 95% and the Cell growth (MCF7S [1]) was 75%.

`O=[N+]([O-])c1cc(-[n+]2cc([O-])on2)ccc1F` showed a Cell growth (SF-268) of 0%, a Cell growth (NCI-H460) of 0% and a Cell growth (MCF7S [1]) of 0%.

`O=[N+]([O-])c1cc(-[n+]2cc([O-])on2)ccc1Cl` gave a Cell growth (SF-268) of 9%, a Cell growth (MCF7S [2]) of 44% and a Cell growth (NCI-H460) of 91%.

With `O=[N+]([O-])c1cc(-[n+]2cc([O-])on2)ccc1N1Cc2ccccc2C1` the Cell growth (SF-268) was 95%, the Cell growth (NCI-H460) was 76% and the Cell growth (MCF7S [1]) was 75%.

Work on `O=[N+]([O-])c1cc(-[n+]2cc([O-])on2)ccc1N1CCc2ccccc21` yielded a Cell growth (SF-268) of 96%, a Cell growth (NCI-H460) of 87% and a Cell growth (MCF7S [1]) of 82%.

Compound `CCN(CC)c1ccc(-[n+]2cc([O-])on2)cc1[N+](=O)[O-]` has a Cell growth (SF-268) of 95%, a Cell growth (NCI-H460) of 92% and a Cell growth (MCF7S [1]) of 85%.
